Reference: the RNAGym collection of RNA variant scans (doi:10.1038/s41586-018-0170-7)

B1: tRNA (parent)
chain: GUUCCGUUGGCGUAAUGGUAACGCGUCUCCCUCCUAAGGAGAAGACUGCGGGUUCGAGUCCCGUACGGAACG

Variants of: B1
Assay: yeast fitness, log relative to wild type (ln ratio); higher = fitter; tRNA-Arg(CCU), competitive growth, 37 C, 1 M NaCl
How it was run: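 Fitness is the natural log of a genotype's generation count divided by that of the wild type. A combinatorial library of tRNA-Arg(CCU) variants sat on a HIS3 centromeric plasmid in BY4742 lacking the chromosomal gene, from two independent transformations. Pools grew 4 generations in SC-HIS at 30 °C, then ~6.5 generations (~26.5 h) in SC-HIS 1M NaCl at 37 °C, with three outputs per input. Generations came from OD-scaled log2 output/input frequency, inverse-variance weighted across replicates, with variants counted by 125 bp paired-end Illumina sequencing.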

Variant | yeast fitness (ln)
AUUCCUUUGGCGUAAUGGUAACGCGUUUCCCUCCUAAGGAGACGAUUGCGGGUUCGAGUCCCGUAAGGAACG [G1A G6U C27U A43C C46U C66A] | -0.168
AUUCCUUUGGCGUAAUGGUAACGCGUCUCCCUCCUAAGGAGACGACUGCGGGUUCGAGUCCCGUAUGGAUUG [G1A G6U A43C C66U A70U C71U] | -0.38
AUUCCUUUGGCGUAAUGGUAACGCGUCUCCCUCCUAAGGAGAAGACUGCGGGUUCGAGUCCCGUACGGGUUG [G1A G6U A69G A70U C71U] | -0.407
AUUCCUUUGGCGUAAUGGUAACGCGUCUCCCUCCUAAGGAGAAGACUGCGGGUUCGAGUCCCGUACGGAGUG [G1A G6U A70G C71U] | -0.148
AUUCCUUUGGCGUAAUGGUAACGCGUUUCCCUCCUAAGGAGACGAUUGCGGGUUCGAGUCCCGUAAGGAGCG [G1A G6U C27U A43C C46U C66A A70G] | -0.319
AUUCCUUUGGCGUAAUGGUAACGCGUCUCCCUCCUAAGGAGACGAUUGCGGGUUCGAGUCCCGUAUGGAUUG [G1A G6U A43C C46U C66U A70U C71U] | -0.432
AUUCCUUUGGCGUAAUGGUAACGCGUUUCCCUCCUAAGGAGACGAUUGCGGGUUCGAGUCCCGUACGGAUUG [G1A G6U C27U A43C C46U A70U C71U] | -0.318
AUUCCUUUGGCGUAAUGGUAACGCGUUUCCCUCCUAAGGAGACGAUUGCGGGUUCGAGUCCCGUACGGAACG [G1A G6U C27U A43C C46U] | -0.258
AUUCCUUUGGCGUAAUGGUAACGCGUCUCCCUCCUAAGGAGACGAUUGCGGGUUCGAGUCCCGUAUGGAACG [G1A G6U A43C C46U C66U] | -0.286
AUUCCUUUGGCGUAAUGGUAACGCGUUUCCCUCCUAAGGAGACGAUUGCGGGUUCGAGUCCCGUACGGGGUG [G1A G6U C27U A43C C46U A69G A70G C71U] | -0.414
AUUCCUUUGGCGUAAUGGUAACGCGUCUCCCUCCUAAGGAGACGAUUGCGGGUUCGAGUCCCGUAUGGGAUG [G1A G6U A43C C46U C66U A69G C71U] | -0.43
AUUCCUUUGGCGUAAUGGUAACGCGUUUCCCUCCUAAGGAGACGAUUGCGGGUUCGAGUCCCGUAAGGGAUG [G1A G6U C27U A43C C46U C66A A69G C71U] | -0.671
AUUCCUUUGGCGUAAUGGUAACGCGUCUCCCUCCUAAGGAGACGACUGCGGGUUCGAGUCCCGUAAGGAGUG [G1A G6U A43C C66A A70G C71U] | -0.517
AUUCCUUUGGCGUAAUGGUAACGCGUUUCCCUCCUAAGGAGACGACUGCGGGUUCGAGUCCCGUACGGGUCG [G1A G6U C27U A43C A69G A70U] | -0.481
AUUCCUUUGGCGUAAUGGUAACGCGUUUCCCUCCUAAGGAGACGACUGCGGGUUCGAGUCCCGUACGGGGCG [G1A G6U C27U A43C A69G A70G] | -0.536
AUUCCUUUGGCGUAAUGGUAACGCGUUUCCCUCCUAAGGAGACGACUGCGGGUUCGAGUCCCGUACGGAUUG [G1A G6U C27U A43C A70U C71U] | -0.341
AUUCCUUUGGCGUAAUGGUAACGCGUCUCCCUCCUAAGGAGACGAUUGCGGGUUCGAGUCCCGUAUGGGGCG [G1A G6U A43C C46U C66U A69G A70G] | -0.389
AUUCCUUUGGCGUAAUGGUAACGCGUCUCCCUCCUAAGGAGACGAUUGCGGGUUCGAGUCCCGUAUGGGUCG [G1A G6U A43C C46U C66U A69G A70U] | -0.305
AUUCCUUUGGCGUAAUGGUAACGCGUCUCCCUCCUAAGGAGACGACUGCGGGUUCGAGUCCCGUACGGAAUG [G1A G6U A43C C71U] | -0.101

Variant | yeast fitness (ln)
AUUCCUUUGGCGUAAUGGUAACGCGUUUCCCUCCUAAGGAGAAGACUGCGGGUUCGAGUCCCGUACGGAACG [G1A G6U C27U] | -0.16
AUUCCUUUGGCGUAAUGGUAACGCGUUUCCCUCCUAAGGAGACGAUUGCGGGUUCGAGUCCCGUACGGGUUG [G1A G6U C27U A43C C46U A69G A70U C71U] | -0.475
AUUCCUUUGGCGUAAUGGUAACGCGUUUCCCUCCUAAGGAGACGAUUGCGGGUUCGAGUCCCGUAAGGGUUG [G1A G6U C27U A43C C46U C66A A69G A70U C71U] | -0.426
AUUCCUUUGGCGUAAUGGUAACGCGUUUCCCUCCUAAGGAGACGACUGCGGGUUCGAGUCCCGUACGGGGUG [G1A G6U C27U A43C A69G A70G C71U] | -0.34
AUUCCUUUGGCGUAAUGGUAACGCGUUUCCCUCCUAAGGAGACGAUUGCGGGUUCGAGUCCCGUAAGGGGUG [G1A G6U C27U A43C C46U C66A A69G A70G C71U] | -0.359
AUUCCUUUGGCGUAAUGGUAACGCGUCUCCCUCCUAAGGAGACGACUGCGGGUUCGAGUCCCGUAUGGAAUG [G1A G6U A43C C66U C71U] | -0.333
AUUCCUUUGGCGUAAUGGUAACGCGUUUCCCUCCUAAGGAGACGAUUGCGGGUUCGAGUCCCGUACGGGAUG [G1A G6U C27U A43C C46U A69G C71U] | -0.328
AUUCCUUUGGCGUAAUGGUAACGCGUCUCCCUCCUAAGGAGACGAUUGCGGGUUCGAGUCCCGUAAGGAAUG [G1A G6U A43C C46U C66A C71U] | -0.0191
AUUCCUUUGGCGUAAUGGUAACGCGUUUCCCUCCUAAGGAGACGAUUGCGGGUUCGAGUCCCGUAAGGGGCG [G1A G6U C27U A43C C46U C66A A69G A70G] | -0.432
AUUCCUUUGGCGUAAUGGUAACGCGUCUCCCUCCUAAGGAGACGACUGCGGGUUCGAGUCCCGUAUGGAGUG [G1A G6U A43C C66U A70G C71U] | -0.424
AUUCCUUUGGCGUAAUGGUAACGCGUCUCCCUCCUAAGGAGACGACUGCGGGUUCGAGUCCCGUAAGGAAUG [G1A G6U A43C C66A C71U] | -0.0965
AUUCCUUUGGCGUAAUGGUAACGCGUCUCCCUCCUAAGGAGACGACUGCGGGUUCGAGUCCCGUAAGGAACG [G1A G6U A43C C66A] | -0.19
AUUCCUUUGGCGUAAUGGUAACGCGUCUCCCUCCUAAGGAGACGACUGCGGGUUCGAGUCCCGUAUGGAACG [G1A G6U A43C C66U] | -0.232
AUUCCUUUGGCGUAAUGGUAACGCGUUUCCCUCCUAAGGAGACGACUGCGGGUUCGAGUCCCGUACGGAGUG [G1A G6U C27U A43C A70G C71U] | -0.426
AUUCCUUUGGCGUAAUGGUAACGCGUCUCCCUCCUAAGGAGACGACUGCGGGUUCGAGUCCCGUAAGGGGUG [G1A G6U A43C C66A A69G A70G C71U] | -0.348
AUUCCUUUGGCGUAAUGGUAACGCGUCUCCCUCCUAAGGAGACGAUUGCGGGUUCGAGUCCCGUAAGGGAUG [G1A G6U A43C C46U C66A A69G C71U] | -0.198
AUUCCUUUGGCGUAAUGGUAACGCGUCUCCCUCCUAAGGAGACGACUGCGGGUUCGAGUCCCGUAUGGGUUG [G1A G6U A43C C66U A69G A70U C71U] | -0.433
AUUCCUUUGGCGUAAUGGUAACGCGUCUCCCUCCUAAGGAGAAGACUGCGGGUUCGAGUCCCGUACGGGGCG [G1A G6U A69G A70G] | -0.198
